Compound activity deposited in PubChem BioAssay by several laboratories.
Hsp70 activator: switches on Hsp70 transcription. HeLa Hsp70 promoter luciferase reporter, luminescence; scaled: vehicle 0, proteasome-inhibitor control 100%. activation, % at 10 µM. 0.04% of 200,000 active. AID 1203;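 active = activation above the mean across all tested compounds plus 3 SD, cutoff set per campaign, cut at about 5.5% in these data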;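 note: 100% = MG132 at 30 µM as the positive control and 0% = DMSO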
Lmaj promast: Leishmania major promastigote growth inhibition. inhibition, % at 10 µM. AID 1063. 9% of 200,000 active. Leishmania major promastigotes, resazurin fluorescence viability; in the data active = inhibition above about 50%;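 note: promastigotes grown with compound for 44 hours at 28 °C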
T cruzi inh: blocks replication of Trypanosoma cruzi; AID 1885; T. cruzi beta-gal in NIH3T3, luminescence, 90 h; inhibition, % (test concentration not listed); 1.4% of 300,000 active;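 active = mean inhibition across valid replicates above about 55%, limit read from the data; inconclusive = mean below that limit but half or more replicates reach it; inactive = mean below it, under half of replicates reach it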;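 note: signal also drops with host cell toxicity which is not excluded here; 0% = plate median of DMSO wells and 100% = zero luminescence signal; higher percent means less beta-gal luminescence so fewer parasites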
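Test system: β-gal T. cruzi (Tulahuen C4) inside NIH/3T3 cells / Quantity: 5,000 cells/well / Measured by: luminescence from GalScreen with 0.05% NP40, read after 60 min / Medium: DMEM plus 2% FBS / Measure: parasite load inhibition, % / Reagent: Tulahuen C4 trypomastigotes, 5000/well / Schedule: co-culture of at least 90 h after 3 h attachment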
HSF-1 act: increases HSF-1 driven luciferase reporter signal | 1.7% of 300,000 active | activation, % at 9 µM | NIH3T3-HGL HSF-1 luciferase reporter, MG132, 8 h; 100% = twice DMSO control signal;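 active = mean replicate activation of at least 50% with a set share of replicates each reaching 50%; inconclusive = only one of those two conditions met; inactive = mean below 50% and too few replicates reaching it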;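 note: 0% = median of the neutral control wells and 100% = twice that signal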
HSF1 inhib: HSF1 inhibition; NIH3T3-HGL HSE-luciferase, MG132-induced, luminescence 8 h; hits give low values; activity change, negative = inhibition, % at 7.5 µM (by protocol); 0.77% of 300,000 active;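 active = more than half of replicate wells show activity change below -50%, luminescence cut by over half; inconclusive = some wells, but at most half, below -50%; inactive = no replicate well below -50%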;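 note: luciferase reports HSF-1 transcriptional activity via heat shock element; 0% = median of DMSO wells and -100% = zero luminescence signal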
* hit, by the source's call; u = inconclusive; x = no result given. This is one part of a sample in which hits are shown more often than they occur.

SMILES	Hsp70 activator	Lmaj promast	T cruzi inh	HSF-1 act	HSF1 inhib
Cc1ccc(C2C3=C(CC(C)(C)CC3=O)N=C3c4ccccc4C(=O)C32)cc1 (stereo not given)	0	99*	31	46	6
Clc1ncnc2scc(C3COc4ccccc4O3)c12 (stereo not given)	0	71*	10	58*	21
COc1ccc(Nc2nc(OC)nc(OC)n2)cc1	x	x	-4	9	2
COc1c(Cl)cc(Cl)cc1/C=C/C(=O)c1ccc(NC(=O)c2cccs2)cc1	0	100*	43	115*	76
CCOC(=O)Cn1c(=O)c(F)cn(Cc2ccc(OC)c([N+](=O)[O-])c2)c1=O	x	x	-9	5	-2
CCn1c(C)nc2cc(C(=O)N/N=C/c3cccc(OC)c3O)ccc21	0	94*	-23	5	0
CC(C)CN1C(=O)N(c2ccc(Cl)cc2)C(C)(O)CC1(C)C (stereo not given)	x	x	-3	2	-4
Cc1occc1C(=O)NNC(=O)c1ccc(Br)o1	0	-10	-2	7	0
C/C(CC1CC2=C(CC1(C)C)C(C)(C)CCC2)=N\NC(N)=S (stereo not given)	0	101*	56*	0	-6
O=C(CSc1cccc2cccnc12)Nc1ccc(S(=O)(=O)N2CCOCC2)cc1	x	x	63*	0	2
N#C/C(=C/c1ccc(O)c(O)c1)c1nc2ccccc2[nH]1	x	x	-14	32	9
Cn1ncc(Cl)c1C(=O)Nc1ccc(CN2CCCCC2)cc1	x	x	20	-15	-1
COc1cc(/C=N/NC(=O)c2cc(-c3cccs3)nc3ccccc23)ccc1O	x	x	-19	-9	-3
CCOC(=O)C1CCN(CCC(=O)Nc2cccc(Cl)c2C)CC1	0	94*	-5	-1	-4
Cc1ccccc1-n1nc(C)c2cc(C(=O)N3CCN(S(=O)(=O)c4ccc(F)cc4)CC3)sc21	0	52*	22	45	19
CCC1CCCCN1S(=O)(=O)c1ccc(C(=O)Nc2nnc(-c3ccccc3Cl)o2)cc1 (stereo not given)	0	99*	-25	-26	-28
O=S1(=O)Cc2cc3ccccc3cc2C1	0	-4	-6	5	0
C=CCSc1nc2ccccc2n1C(=O)/C=C/c1ccc(OC)c(OC)c1	0	71*	-9	71*	44
Cc1cc(C)c(OCC(=O)Nc2nc(-c3ccccn3)cs2)c(C)c1	0	87*	70*	-25	-29
Cc1ccc(NC(=S)NCC(O)c2ccccc2)c(C)c1 (stereo not given)	x	x	-15	6	0
CN1C(=O)C2(c3ccccc31)N(C)CC(c1ccccn1)C21SC(=S)N(Cc2ccco2)C1=O (stereo not given)	0	100*	7	85*	34
OC(COC(c1ccccc1)c1ccccc1)CN1CCc2ccccc2C1 (stereo not given)	0	9	2	-8	0
CCC(NC(=O)COc1cc2c(c3oc(=O)c(C)c(C)c13)CCC(C)(C)O2)C(=O)O (stereo not given)	x	x	-2	-19	-1
Cc1ccc(C(=O)OCC(=O)NC(=O)c2ccccc2)o1	x	x	-7	27	2
Cc1c(C(=O)N/N=C/C(C)C)[nH]c2ccc([N+](=O)[O-])cc12	0	51*	-2	11	-5
SMILES	Hsp70 activator	Lmaj promast	T cruzi inh	HSF-1 act	HSF1 inhib
CSCCC1NC(=O)N(C(C)C(=O)Nc2cc(Cl)cc(Cl)c2)C1=O (stereo not given)	0	15	4	6	-4
CCCOc1nc2c(c(=O)n(C)c(=O)n2C)n1C	x	x	5	-7	-3
Cc1occc1C(=O)NNC(=O)COc1ccc(Br)cc1Br	0	-5	-3	23	0
S=C(Nc1ccccc1)N1CCN(C2CCCCC2)CC1	0	88*	4	13	-1
COc1ccccc1CCC(=O)NNC(=O)c1ccc(Br)cc1	x	x	-6	14	3
CCOC(=O)C(C(=O)OCC)c1cc(Br)c2noc3c2c1C(=O)c1ccccc1-3	0	100*	65*	52*	46
C=C(C)CNC(=S)N1CCNC(=O)C1CC(=O)OC (stereo not given)	-1	78*	6	0	-7
COC(=O)c1[nH]c2cc(OC)c(OC)cc2c1/C=N/Nc1ccccc1	x	x	44	-1	4
CCOc1ccc(N2C(=O)CC(Sc3nc(-c4cccs4)cc(C(F)(F)F)c3C#N)C2=O)cc1 (stereo not given)	0	55*	8	12	0
O=C(NC1CCCCC1)C(c1ccc(F)cc1)N(Cc1ccco1)C(=O)Cn1nnc2ccccc21 (stereo not given)	0	44	6	46	2
O=C(CSCCO)Nc1cccc([N+](=O)[O-])c1	0	65*	-3	-4	-2
Cc1oc(-c2ccccc2Cl)nc1CN(Cc1ccccn1)C[C@@H]1CCC(=O)N1	0	-5	-4	2	4
CC1(C)C(=O)NCCN1C(=O)CC1C(=O)NCCN1Cc1cccc(C(F)(F)F)c1 (stereo not given)	x	x	2	-5	-10
CC1=C(NCCc2ccccc2)CCC1=O	0	64*	4	-19	-4
CSc1ncc(CN2CCCC(C(=O)c3ccc(C(C)(C)C)cc3)C2)cn1 (stereo not given)	0	88*	16	24	13
CS(=O)(=O)N(CC(=O)Nc1ccc2c(c1)OCCO2)Cc1ccc(Cl)cc1	0	96*	x	x	x
Cc1ccc(CNC(=O)c2csc3c2CCCCC3)cc1	0	-1	12	-3	1
COCCN(C(=O)COC(=O)c1ccccc1Oc1ccccc1)c1c(N)n(Cc2ccccc2)c(=O)[nH]c1=O	x	x	3	-11	-3
Cc1ccc(NC(=O)CSc2ccc(-c3cccnc3)nn2)cc1	x	x	-8	9	-2
Cc1ccc(OCC(=O)N2CCc3ccccc32)cc1	2	25	-10	67*	37
CCOc1ccc2nc(NCCNC(=O)Nc3ccccc3)c(C#N)cc2c1	0	9	0	-1	-3
CCCCc1ncc(CN2CCC(CC3CCCCO3)(C(=O)OCC)CC2)[nH]1 (stereo not given)	0	11	16	-6	-4
O=C(Nc1cccc(F)c1)NC1CC2CCCC(C1)N2C1CC1 (stereo not given)	0	16	-6	15	-11
CN1CCN(NC(=O)/C=C/c2ccc(Br)cc2)CC1	x	x	24	82*	40
COc1ccccc1OCCn1cc(/C=C(\C#N)C(=O)NCc2cccs2)c2ccccc21	0	94*	9	14	10
